The text below walks through data of ChEMBL document CHEMBL3585293, “Design, antiviral and cytostatic properties of isoxazolidine-containing amonafide analogues” (Bioorg Med Chem, 2015).

The test system of series [1] is HeLa. Briefly: Cytotoxicity against human HeLa cells assessed as reduction of cell survival after 48 hrs by MTT assay. Format: functional, cell-based.
For a further series, the system named is K562. As to the kind of experiment: Cytotoxicity against human K562 cells assessed as reduction of cell survival after 48 hrs by MTT assay. Format: functional, cell-based. Particulars: K562, 48 h.
The subject of series [2] is Cytomegalovirus. Briefly: Antiviral activity against Cytomegalovirus AD-169 infected in HEL cells assessed as reduction of virus-induced cytopathogenicity. Format: functional, organism-based. The following applies: Human betaherpesvirus 5, AD-169, HEL.
For series [3], the system named is Cytomegalovirus. Briefly: Antiviral activity against Cytomegalovirus Davis infected in HEL cells assessed as reduction of virus-induced cytopathogenicity. Format: functional, organism-based. The following applies: Human betaherpesvirus 5, Davis.
A short description of series [4]: Cytotoxicity against HEL cells assessed as alternation of cell morphology by microscopic analysis. Format: cell-based. Particulars: human.
Series [5] has as its system Human alphaherpesvirus 3. Briefly: Antiviral activity against Varicella-zoster virus expressing thymidine kinase infected in HEL cells assessed as reduction of virus-induced plaque formation. Format: functional, organism-based. Particulars: Human alphaherpesvirus 3, HEL. In short, it runs like this: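 Plaque-reduction assay in HEL cells. TK+ VZV strains were Oka and YS; TK- strains were 07-1 and YS-R. Virus input was 100 PFU, with graded compound concentrations. Plaques were counted once formation was complete in untreated infected controls. […] Two independent experiments were run.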

For series [6], the system named is Human alphaherpesvirus 3. Briefly: Antiviral activity against thymidine kinase-deficient Varicella-zoster virus infected in HEL cells assessed as reduction of virus-induced plaque formation. The following applies: Human alphaherpesvirus 3, HEL. Format: functional, organism-based. In short, it runs like this:
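Plaque-reduction assay in HEL cells. TK+ VZV strains were Oka and YS; TK- strains were 07-1 and YS-R. Virus input was 100 PFU, with graded compound concentrations. Plaques were counted once formation was complete in untreated infected controls. Two independent experiments were run.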

The test system of a further series is L1210. As to the kind of experiment: Cytotoxicity against mouse L1210 cells assessed as inhibition of cell proliferation. Format: functional, cell-based.
Series [7] relates to CCRF-CEM. Briefly: Cytotoxicity against human CEM cells assessed as inhibition of cell proliferation. Format: functional, cell-based.
Series [8] has as its system HeLa. As to the kind of experiment: Cytotoxicity against human HeLa cells assessed as inhibition of cell proliferation. Format: functional, cell-based.
Another series concerns MDCK. Briefly: Cytotoxicity against MDCK cells assessed cell viability by MTS assay. Format: cell-based, Canis lupus familiaris. The following applies: dog. The method in brief: (§1)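 Cells were exposed to a range of compound concentrations. Viability was measured by the colorimetric formazan-based MTS assay.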
A short description of series [9]: Cytotoxicity against CRFK cells assessed cell viability by MTS assay. Format: cell-based, Felis catus. The following applies: cat. The method in brief:
as §1

Series [10] deals with Human alphaherpesvirus 1. As to the kind of experiment: Antiviral activity against Herpes simplex virus 1 KOS infected in HEL cells assessed as reduction of virus-induced cytopathogenicity. Format: functional, organism-based. The following applies: Human alphaherpesvirus 1, KOS.
The test system of series [11] is Human alphaherpesvirus 1. As to the kind of experiment: Antiviral activity against thymidine kinase-deficient acyclovir-resistant Herpes simplex virus 1 KOS infected in HEL cells assessed as reduction of virus-induced cytopathogenicity. Format: functional, organism-based. Particulars: Human alphaherpesvirus 1, KOS.
The next series relates to Human alphaherpesvirus 2. As to the kind of experiment: Antiviral activity against Herpes simplex virus 2 G infected in HEL cells assessed as reduction of virus-induced cytopathogenicity. Format: functional, organism-based. The following applies: Human alphaherpesvirus 2, strain G.
The test system of series [12] is CCRF-CEM. As to the kind of experiment: Potency index, ratio of 5-Fluorouracil IC50 to compound IC50 for human CEM cells. Format: functional.
For the next series, the system named is Coxsackievirus B4. Briefly: Antiviral activity against Coxsackievirus B4 infected in African green monkey Vero cells assessed as reduction of virus-induced cytopathogenicity. Format: functional, organism-based. Particulars: Enterovirus B. The method in brief: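 Confluent Vero (Coxsackie B4) or HeLa (vesicular stomatitis virus) monolayers in 96-well plates were inoculated with 100 CCID50 virus or 20 PFU and incubated with varying compound concentrations. Cytopathicity was scored once complete in untreated infected controls. […] Two separate experiments were run.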

Another series relates to Punta Toro virus. Briefly: Antiviral activity against Punta Toro virus infected in African green monkey Vero cells assessed as reduction of virus-induced cytopathogenicity. Format: functional, organism-based. In short, it runs like this:
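Confluent Vero monolayers were infected with 100 CCID50 of virus and then incubated with a range of compound concentrations. Viral cytopathicity was scored once it was complete in untreated infected control cultures. […] Two independent experiments were run.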

Series [13] is described as follows: Cytotoxicity against African green monkey Vero cells assessed as alternation of cell morphology by microscopic analysis. Format: cell-based. Particulars: chlorocebus sabaeus. The method in brief: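 Vero cells were exposed to graded compound concentrations. MCC is the lowest concentration producing a microscopically detectable change in cell morphology. Two experiments were run.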

Consider `CCOP(=O)(OCC)C1CC(c2ccc3ccccc3c2)ON1C` (stereo not drawn), for which the IC50 in the series with HeLa [1] was determined as 50 µM.

In the case of `CCOP(=O)(OCC)C1CC(c2cccc3ccccc23)ON1C` (stereo not drawn), the IC50 with K562 came out at 90 µM.

For the molecule `CCCN1C(=O)c2cccc3cc(NC(=O)[C@H]4C[C@@H](P(=O)(OCC)OCC)N(C)O4)cc(c23)C1=O` (racemic), the EC50 with Cytomegalovirus [2] came to 45 µM; in the series on Cytomegalovirus [3], 45 µM; in the series on Human alphaherpesvirus 3 [5], 20 µM; in the series with Human alphaherpesvirus 3 [6] it was 38 µM. In series [4], the MCC is above 100 µM. Also, the IC50 turned out to be 76 µM with L1210, 47 µM in the series with CCRF-CEM [7] and 70 µM with HeLa [8]. Moreover, the CC50 (with MDCK; in [9]) was above 100 µM in each case.

As to `CCCCN1C(=O)c2cccc3cc(NC(=O)[C@@H]4C[C@@H](P(=O)(OCC)OCC)N(C)O4)cc(c23)C1=O` (racemic), the EC50 in the series on Cytomegalovirus [2] is above 20 µM; in the series with Cytomegalovirus [3] it was above 20 µM; in the series on Human alphaherpesvirus 3 [5], 28 µM; in the series with Human alphaherpesvirus 3 [6], 40 µM. The MCC in [4] is at least 100 µM. Further, the IC50 in the series on L1210 worked out at 85 µM; in the series with CCRF-CEM [7], 25 µM; in the series on HeLa [8], 78 µM. For the same molecule, the CC50 (in the series with MDCK; in series [9]) was above 100 µM each time.

Turning to `CCOP(=O)(OCC)[C@@H]1C[C@H](C(=O)Nc2cc3c4c(cccc4c2)C(=O)N(CC(C)C)C3=O)ON1C` (racemic), the EC50 in the series on Cytomegalovirus [2] and with Cytomegalovirus [3] was 45 µM each time. For the same molecule, the MCC in series [4] was above 100 µM. The results for the IC50 in the series with L1210, in the series with CCRF-CEM [7] and in the series with HeLa [8] were 73 µM, 26 µM and 49 µM, respectively. Further, the values for the CC50 (with MDCK; in series [9]) were 51.8 µM and above 100 µM, respectively.

In the case of `CCOP(=O)(OCC)[C@@H]1C[C@H](C(=O)Nc2cc3c4c(cccc4c2)C(=O)N(CCN(C)C)C3=O)ON1C` (racemic), the EC50 is 37 µM in the series with Cytomegalovirus [2]; 37 µM in the series with Cytomegalovirus [3]; at least 11 µM with Human alphaherpesvirus 3 [5]; 20 µM in the series with Human alphaherpesvirus 3 [6]; 50 µM in the series on Human alphaherpesvirus 1 [10]; 50 µM with Human alphaherpesvirus 1 [11]. For the same molecule, in the series with Human alphaherpesvirus 2, the EC50 is 50 µM. Moreover, the MCC in [4] is at least 100 µM. Further, the IC50 is 2.9 µM in the series with L1210, 6 µM with CCRF-CEM [7] and 3.3 µM with HeLa [8]. Moreover, the results for the CC50 (in the series with MDCK; in series [9]) were above 100 µM and 62.2 µM, respectively.

Take `CCOP(=O)(OCC)[C@@H]1C[C@@H](C(=O)Nc2cc3c4c(cccc4c2)C(=O)N(CCN(C)C)C3=O)ON1C` (racemic): the EC50 in the series with Cytomegalovirus [2] is 8.9 µM; in the series with Cytomegalovirus [3], 8.9 µM; in the series with Human alphaherpesvirus 3 [5], 14 µM; with Human alphaherpesvirus 3 [6], 26 µM; in the series with Human alphaherpesvirus 1 [10], 45 µM; in the series with Human alphaherpesvirus 1 [11], 45 µM. Besides, in series [4], the MCC was at least 100 µM. The half-maximal inhibitory concentration (IC50) is 1.5 µM in the series with L1210, 3.4 µM in the series on CCRF-CEM [7] and 1.8 µM in the series with HeLa [8]. Also, the “Ratio IC50” value with CCRF-CEM [12] was determined as 5. Also, the CC50 in the series with MDCK was determined as 75.2 µM; in series [9], 95.2 µM.

In the case of `CCOP(=O)(OCC)[C@@H]1C[C@H](C(=O)Nc2cc3c4c(cccc4c2)C(=O)N(CCN(CC)CC)C3=O)ON1C` (racemic), the EC50 with Cytomegalovirus [2] was 100 µM; in the series on Cytomegalovirus [3], at least 100 µM; in the series on Human alphaherpesvirus 3 [5], above 20 µM; in the series on Human alphaherpesvirus 3 [6] it was 36 µM. In addition, the MCC in series [4] is above 100 µM. Besides, the concentration for half-maximal inhibition (IC50) with L1210 turned out to be 16 µM; in the series with CCRF-CEM [7] it was 23 µM; in the series on HeLa [8], 7.3 µM. In [9], this molecule had a CC50 above 100 µM.

As for `CCOP(=O)(OCC)[C@@H]1C[C@H](C(=O)Nc2cc3c4c(cccc4c2)C(=O)N(CCN2CCCC2)C3=O)ON1C` (racemic), the EC50 in the series on Cytomegalovirus [2] is 45 µM; in the series on Cytomegalovirus [3], 45 µM; in the series on Human alphaherpesvirus 3 [5] it was above 20 µM; in the series with Human alphaherpesvirus 3 [6], above 20 µM; with Human alphaherpesvirus 1 [10] it was above 100 µM; with Human alphaherpesvirus 1 [11], above 100 µM. The EC50 in the series with Human alphaherpesvirus 2 amounted to 58 µM. Besides, the MCC in series [4] was at least 100 µM. The IC50 is 4.4 µM in the series with L1210, 12 µM in the series with CCRF-CEM [7] and 3 µM in the series on HeLa [8]. For the same molecule, the CC50 in the series on MDCK is above 100 µM; in [9], 89.1 µM.

In the case of `CCOP(=O)(OCC)[C@@H]1C[C@@H](C(=O)Nc2cc3c4c(cccc4c2)C(=O)N(CCN2CCCC2)C3=O)ON1C` (relative stereo), the EC50 in the series with Cytomegalovirus [2] is 8.9 µM; with Cytomegalovirus [3], 10.9 µM; in the series on Human alphaherpesvirus 3 [5] it was above 20 µM; in the series with Human alphaherpesvirus 3 [6] it was above 20 µM; with Human alphaherpesvirus 1 [10], 45 µM; with Human alphaherpesvirus 1 [11], 45 µM. Besides, the MCC in [4] is at least 100 µM. Also, the results for the IC50 with L1210, in the series with CCRF-CEM [7] and in the series on HeLa [8] were 1.7 µM, 3.9 µM and 1.1 µM, respectively. The “Ratio IC50” value in the series on CCRF-CEM [12] is listed as 5. Besides, the figures for the CC50 (in the series with MDCK; in [9]) were 87.3 µM and above 100 µM, respectively.

For `O=c1[nH]c(=O)n([C@H]2C[C@H](O)[C@@H](CO)O2)cc1/C=C/Br` [BRIVUDINE], the MCC in series [4] is above 250 µM. Besides, the concentration giving a half-maximal response (EC50) came out at 0.029 µM in the series with Human alphaherpesvirus 3 [5], 1 µM in the series with Human alphaherpesvirus 3 [6] and 2 µM in the series on Human alphaherpesvirus 1 [11].

Consider `NC(=O)c1ncn([C@@H]2O[C@H](CO)[C@@H](O)[C@H]2O)n1` [RIBAVIRIN], for which the EC50 is above 250 µM in the series with Coxsackievirus B4 and 112 µM in the series with Punta Toro virus. Besides, the MCC in [13] was above 250 µM.
